According to ChEMBL document CHEMBL1124816, “Effect of structure on potency and selectivity in 2,6-disubstituted 4-(2-arylethenyl)phenol lipoxygenase inhibitors” (J Med Chem, 1990):

Key:
[1] = test system: Cavia porcellus; assay: Inhibition of antigen-induced leukotriene-mediated bronchoconstriction in conscious guinea pig at the dose of 30mg/Kg, ip; assay type: functional
Outline: (§1)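 Male Hartley guinea pigs (250–300 g), actively ovalbumin-sensitized, fasted 18 h, anesthetized, pleural pressure transducer fitted. Dosed 60 min before aerosolized ovalbumin challenge with pyrilamine (10 mg/kg ip), indomethacin (10 mg/kg ip) and test agent (ip as 5% Tween 80 suspension). Head-out plethysmography after recovery; Cdyn mean change from baseline over 5–15 min post-challenge vs controls; 5–10 animals per dose; Dunnett's test.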

[2] = biological target: T1, Polyunsaturated fatty acid 5-lipoxygenase (Homo sapiens, UniProt P09917); assay: Inhibition of human neutrophil 5-lipoxygenase
T1 sequence (P09917 whole entry): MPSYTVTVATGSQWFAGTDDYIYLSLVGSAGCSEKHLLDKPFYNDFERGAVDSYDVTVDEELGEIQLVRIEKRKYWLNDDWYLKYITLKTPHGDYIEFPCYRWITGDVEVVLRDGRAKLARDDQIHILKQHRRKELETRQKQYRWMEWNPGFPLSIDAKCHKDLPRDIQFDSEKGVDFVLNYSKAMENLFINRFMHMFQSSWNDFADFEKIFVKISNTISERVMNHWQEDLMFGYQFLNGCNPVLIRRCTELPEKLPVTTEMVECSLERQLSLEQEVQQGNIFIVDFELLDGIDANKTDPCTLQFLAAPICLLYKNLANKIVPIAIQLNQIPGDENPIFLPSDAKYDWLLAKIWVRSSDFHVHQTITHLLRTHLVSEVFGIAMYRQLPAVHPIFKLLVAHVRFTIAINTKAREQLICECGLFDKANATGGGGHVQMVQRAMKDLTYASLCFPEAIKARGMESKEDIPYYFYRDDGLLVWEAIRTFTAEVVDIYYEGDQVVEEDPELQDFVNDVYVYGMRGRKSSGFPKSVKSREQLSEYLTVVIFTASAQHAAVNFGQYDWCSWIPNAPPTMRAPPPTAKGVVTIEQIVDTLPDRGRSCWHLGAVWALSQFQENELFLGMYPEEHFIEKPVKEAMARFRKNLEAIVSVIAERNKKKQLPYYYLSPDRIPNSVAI

[3] = biological target: T2, Cyclooxygenase (Homo sapiens, UniProt P35354+P23219); assay: Inhibition of human platelet Prostaglandin G/H synthase
[4] = species: Cavia porcellus; assay: Inhibition of cell influx (PMN) in guinea pig; assay type: functional
Outline: (§2)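 Male Hartley guinea pigs (250–300 g), ovalbumin-sensitized, fasted, pretreated 60 min before challenge with pyrilamine (10 mg/kg ip), indomethacin (10 mg/kg ip) and test agent (ip as 5% Tween 80 suspension). Challenged with aerosolized ovalbumin; 4 h later anesthetized and exsanguinated for late-phase inflammatory cell influx counts (total cells, PMN).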

[5] = species: Cavia porcellus; assay: Inhibition of cell influx (total cells) in guinea pig; assay type: functional; outline: as §2
[6] = (§3) Inhibition of human platelet Prostaglandin G/H synthase at the concentration of 10 uM
Outline: (§4)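 CO activity measured in human platelets. Percent inhibition at a single test concentration is compared with untreated control, with significance by ANOVA and Tukey's multiple comparisons test (p < 0.05).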

[7] = biological target: T3, Polyunsaturated fatty acid 5-lipoxygenase (Homo sapiens) (UniProt P09917); assay: (§5) Inhibition of human neutrophil 5-lipoxygenase at the concentration of 1 uM; assay type: functional
T3 sequence (whole entry): T1 sequence (P09917 whole entry)
Outline: (§6)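 5-LO activity measured in human peripheral blood leukocytes. Percent inhibition at a single test concentration is compared with untreated control, with significance by ANOVA and Tukey's multiple comparisons test (p < 0.05).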

[8] = biological target: T2, Cyclooxygenase; assay: (§7) Inhibition of human platelet Prostaglandin G/H synthase at the concentration of 1 uM; outline: as §4
[9] = test system: Cavia porcellus; assay: Inhibition of antigen-induced leukotriene-mediated bronchoconstriction in conscious guinea pig at the dose of 30mg/Kg, ip.; assay type: functional; outline: as §1
[10] = test system: Cavia porcellus; assay: Inhibition of antigen-induced leukotriene-mediated bronchoconstriction in conscious guinea pig at the dose of 10mg/Kg, ip; assay type: functional; outline: as §1
[11] = biological target: T3, Polyunsaturated fatty acid 5-lipoxygenase (Homo sapiens); assay: as §5; outline: as §6
[12] = biological target: T2, Cyclooxygenase; assay: as §7; assay type: functional; outline: as §4
[13] = biological target: T2, Cyclooxygenase; assay: as §3; assay type: functional; outline: as §4
[14] = biological target: T3, Polyunsaturated fatty acid 5-lipoxygenase (Homo sapiens); assay: Inhibition of human neutrophil 5-lipoxygenase at the concentration of 0.1 uM; outline: as §6
[15] = biological target: T3, Polyunsaturated fatty acid 5-lipoxygenase (Homo sapiens); assay: Inhibition of lipoxygenase at the concentration of 1 uM; outline: as §6
[16] = biological target: T3, Polyunsaturated fatty acid 5-lipoxygenase (Homo sapiens); assay: Inhibition of lipoxygenase at the concentration of 0.1 uM; outline: as §6
[17] = test system: Cavia porcellus; assay: Inhibition of antigen-induced leukotriene-mediated bronchoconstriction in conscious guinea pig at the dose of 30mg/Kg, po.; assay type: functional
[18] = test system: Cavia porcellus; assay: Inhibition of antigen-induced ileukotriene-mediated bronchoconstriction in conscious guinea pig at the dose of 300mg/Kg, po.; assay type: functional
[19] = test system: Cavia porcellus; assay: Inhibition of antigen-induced leukotriene-mediated bronchoconstriction in conscious guinea pig at the dose of 100mg/Kg, po.; assay type: functional
[20] = test system: Cavia porcellus; assay: Inhibition of antigen-induced leukotriene-mediated bronchoconstriction in conscious guinea pigat the dose of 100mg/Kg, ip; assay type: functional; outline: as §1

Row | SMILES | IC50 [2] [µM] | IC50 [3] [µM] | inhibition in vivo at 30 mg/kg [1] [%] | other results
1 | COc1ccc(/C=C/c2cc(C)c(O)c(C)c2)cc1 | 0.091 | 1.5 | 28 | –
2 | CCCc1cc(/C=C/c2cccs2)cc(OC)c1O | 0.086 | 1.3 | 57 | Inhibition [4]: 54%; Inhibition [5]: 77%
3 | CCc1cc(/C=C/c2cccs2)cc(OC)c1O | 0.09 | 1.4 | 51 | –
4 | Cc1cc(/C=C/c2ccccc2C(=O)O)cc(C)c1O | > 1 | > 10 | – | inhibition [6]: 25%; inhibition [7]: 12%; inhibition [8]: 16%
5 | Cc1cccc(/C=C/c2cc(C)c(O)c(C)c2)c1 | 0.13 | 2.5 | – | inhibition in vivo at 30 mg/kg [9]: 49%
6 | COc1cc(/C=C/c2cccs2)cc(C)c1O | 0.086 | 3.1 | 41 | –
7 | Cc1cc(/C=C/c2ccsc2)cc(C)c1O | 0.045 | < 10 | 26 | inhibition [6]: 96%; inhibition [8]: 38%
8 | CCc1cc(/C=C/c2cccnc2)cc(CC)c1O | < 1 | < 10 | – | inhibition [11]: 86%; inhibition [12]: 20%; inhibition [13]: 82%; inhibition [14]: 36%
9 | Cc1cc(/C=C/c2ccncc2)cc(C)c1O | 1 | > 10 | – | inhibition [6]: 17%; inhibition [8]: 0%; inhibition [15]: 51%; inhibition [16]: 1%
10 | CC(C)(C)c1cc(/C=C/c2cccnc2)cc(C(C)(C)C)c1O | 1.7 | – | – | inhibition in vivo at 30 mg/kg [17]: -24%; Inhibition [4]: 0%; inhibition in vivo at 300 mg/kg [18]: 7.7%; inhibition in vivo at 100 mg/kg [19]: -2%; inhibition in vivo at 100 mg/kg [20]: 10%; Inhibition [5]: 0%

Further lines, with some results ahead:

Row | IC50 [2] [µM] | IC50 [3] [µM] | SMILES | inhibition in vivo at 30 mg/kg [1] [%] | other results
11 | 0.12 | 1.3 | Cc1cc(/C=C/c2ccc(F)cc2)cc(C)c1O [ENOFELAST] | – | inhibition in vivo at 30 mg/kg [9]: 43%
12 | 0.054 | 0.78 | Cc1cc(/C=C/c2cccs2)cc(C)c1O | 70.3 | inhibition in vivo at 10 mg/kg [10]: 34.5%; Inhibition [4]: 95%; Inhibition [5]: 78%
13 | < 1 | < 1 | Cc1cc(/C=C/c2ccccc2Br)cc(C)c1O | – | inhibition [6]: 91%; inhibition [8]: 84%; inhibition [15]: 94%; inhibition [16]: 26%
14 | 0.29 | 3.2 | Cc1ccc(/C=C/c2cc(C)c(O)c(C)c2)cc1 | – | inhibition in vivo at 30 mg/kg [9]: 59%
